Among the data in the array DNA melting data of Ke et al. (doi:10.1101/2024.01.08.574731) are folding enthalpy and Tm values, retold here.

Data set [1] is described as follows: folding enthalpy; higher = less favourable; fluorescence melt of hairpins on a sequencing array, two-state fit. The settings on record: sodium 0.088 M. The method in brief:
(§1)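 Melting temperature and folding enthalpy were derived from bootstrapped two-state fits. The fitted temperatures were raised by 9.35 °C to agree with UV melts, and four replicates were combined by inverse variance. The underlying data were Cy3 fluorescence images of library hairpins, with annealed Cy3 and quencher oligos, on a sequenced MiSeq flow cell in 50 mM Na-HEPES pH 8.0, 25 mM NaCl, taken in 2.5 °C steps up to 60 °C, normalised to pre-quench Cy3 and to control constructs.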

A short description of data set [2]: melting temperature; fluorescence melt of hairpins on a sequencing array, two-state fit, raised by 9.35 °C to match UV melts. The note with it: sodium 0.088 M. The procedure, abridged: as §1

As to GATCAACGGCTTGATC ((((((....)))))), the folding enthalpy in data set [1] was -28.7 kcal/mol. In addition, the Tm in data set [2] came out at 42.4 °C.

As to GAGTGCGAAAGCAACTC ((((((....))).))), the folding enthalpy in data set [1] was -18.8 kcal/mol. Moreover, the Tm in data set [2] was determined as 59 °C.

As to GAATGCGAAAGCATTTTC ((((((....)))..))), the folding enthalpy in data set [1] was -14.6 kcal/mol. The Tm in data set [2] was 49 °C.

Consider GCATAGCGAAAGCTTTGC (((.(((....))).))), for which the folding enthalpy in data set [1] is -41.9 kcal/mol. Also, the Tm in data set [2] was 53.4 °C.

As to GATCTCATTGGAGATC ((((((....)))))), the folding enthalpy in data set [1] was -38.7 kcal/mol. In data set [2], the Tm was determined as 52.2 °C.

Consider GATCGGCTGTCCGATC ((((((....)))))), for which the folding enthalpy in data set [1] is -39.6 kcal/mol. The Tm in data set [2] came out at 56.3 °C.

For the sequence GATCGGAACCCCGATC ((((((....)))))), the folding enthalpy in data set [1] was -40 kcal/mol. Also, the Tm in data set [2] stood at 54.1 °C.

For the sequence GGTAGGGCGAAAGCCACC (((..(((....)))))), the folding enthalpy in data set [1] was -14 kcal/mol. Besides, in data set [2], the Tm stood at 41.9 °C.

For GTCCTCCGAAAGGAGAC (((.(((....)))))), the folding enthalpy in data set [1] was -15.9 kcal/mol. Moreover, the Tm in data set [2] was determined as 47.5 °C.

For GTTTATGAAAATAAAC ((((((....)))))), in data set [1], the folding enthalpy is -33 kcal/mol. The Tm in data set [2] was determined as 42.4 °C.

For the sequence GGATTGCGAAAGCACTCC (((.(((....))).))), the folding enthalpy in data set [1] was -34.9 kcal/mol. For the same sequence, the Tm in data set [2] is 49.4 °C.

Consider GATCGCACGTGCGATC ((((((....)))))), for which, in data set [1], the folding enthalpy was -40.4 kcal/mol. In addition, in data set [2], the Tm came out at 68.8 °C.

Take CAGACGAAAGTCTG (((((....))))): the folding enthalpy in data set [1] was -24.4 kcal/mol. In addition, the Tm in data set [2] was 61.9 °C.

As for GTGGATGGAAACGTTCAC (((.(.(....).).))), the folding enthalpy in data set [1] is -16.7 kcal/mol. In addition, the Tm in data set [2] was found to be 32.4 °C.

With GGGGTCGAAAGACGCCC ((((((....))).))), the folding enthalpy in data set [1] is -18.8 kcal/mol. In addition, the Tm in data set [2] amounted to 57.7 °C.

With GATCAGCGCCCTGATC ((((((....)))))), the folding enthalpy in data set [1] was -39.5 kcal/mol. In addition, in data set [2], the Tm was 49 °C.

As for GCAGGCGGAAACGCCCGC ((.((((....)))).)), the folding enthalpy in data set [1] is -15.8 kcal/mol. Also, the Tm in data set [2] was 59.3 °C.

Take GTGAACGAAAGTTTGCAC ((((((....)))..))): the folding enthalpy in data set [1] is -15.4 kcal/mol. For the same sequence, the Tm in data set [2] was found to be 32 °C.

With GATCATGTAAATGATC ((((((....)))))), in data set [1], the folding enthalpy was -38.9 kcal/mol. The Tm in data set [2] came out at 56.6 °C.

For the sequence GATCTGCGGACAGATC ((((((....)))))), in data set [1], the folding enthalpy was -28.2 kcal/mol. For the same sequence, the Tm in data set [2] came to 50.4 °C.

As for GTAAACGAAAGTTGCTAC ((((((....)))..))), in data set [1], the folding enthalpy was -9.49 kcal/mol. The Tm in data set [2] turned out to be 29 °C.

Regarding GCGAAGCCTCGC ((((....)))), the folding enthalpy in data set [1] was -8.82 kcal/mol. Also, the Tm in data set [2] amounted to 50.6 °C.

GATCAGTTGCTGATC ((((((...)))))): in data set [1], the folding enthalpy is -34.1 kcal/mol. In addition, in data set [2], the Tm was 48.8 °C.

For GCGATCGAAAGATCCGC ((((((....))).))), the folding enthalpy in data set [1] was -28.8 kcal/mol. Also, the Tm in data set [2] was determined as 52 °C.

On to GAACGCGAAAGCGGTTTC ((((((....)))..))), for which the folding enthalpy in data set [1] is -10.8 kcal/mol. For the same sequence, the Tm in data set [2] was 41.9 °C.

As to GATCAGGCGCCTGATC ((((((....)))))), in data set [1], the folding enthalpy is -52.1 kcal/mol. Moreover, the Tm in data set [2] is 60.8 °C.

In the case of GTGCGCGAAAGCGGCCAC ((((((....)))..))), the folding enthalpy in data set [1] is -11.5 kcal/mol. Also, the Tm in data set [2] was found to be 45.9 °C.

On to GATCCCTCCTGGGATC ((((((....)))))), for which the folding enthalpy in data set [1] was -37 kcal/mol. In data set [2], the Tm was found to be 61 °C.

As to GACGCCCGAAAGGGGTC (((.(((....)))))), the folding enthalpy in data set [1] is -17.1 kcal/mol. Besides, the Tm in data set [2] turned out to be 55.6 °C.

Consider GATCAACCAATTGATC ((((((....)))))), for which the folding enthalpy in data set [1] is -32.7 kcal/mol. Also, in data set [2], the Tm was determined as 39 °C.

For the sequence GGCCGACCGAAAGGTGCC (((..(((....)))))), the folding enthalpy in data set [1] was -25.5 kcal/mol. Moreover, the Tm in data set [2] was found to be 49.5 °C.
